Experiment [1] concerns the target T1, Opioid receptor (Mus musculus) (UniProt P42866+P32300+P33534). Nature of the experiment: Opioid receptors antagonist potency in reversing the effects of Met5E was determined in mouse isolated vas deferens. It is filed as functional, tissue-based. The essentials:
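Electrically stimulated mouse isolated vas deferens. Antagonism is measured against agonist-induced effects, with Met⁵-enkephalin as the δ agonist. Antagonist potency is expressed as pA₂.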

Experiment [2] has as its target T1, Opioid receptor (Mus musculus). Nature of the experiment: Opioid receptors antagonist potency in reversing the effects of normorphine was determined in mouse isolated vas deferens. It is filed as functional, tissue-based.
Experiment [3] has as its target T2, Opioid receptor (Mus musculus, UniProt P42866+P32300+P33534). Nature of the experiment: Concentration required to inhibit the stereospecific [3H]diprenorphine binding Opioid receptors in the absence of sodium(Na+) was determined in mouse isolated vas deferens. It is filed as protein assay.
Experiment [4] addresses T2, Opioid receptor. Nature of the experiment: Concentration required to inhibit the stereospecific [3H]diprenorphine binding Opioid receptors in the presence of sodium(Na+) was determined in mouse isolated vas deferens. It is filed as protein assay.

For 5 compounds, Concentration and IC50 results are on record in ChEMBL document CHEMBL1122178, “N-Methylnalorphine: definition of N-allyl conformation for antagonism at the opiate receptor” (J Med Chem, 1982).

As usually defined, the IC50 is the concentration needed to halve the response being measured.

The structures appear in SMILES notation.

T1 sequence (P32300 whole entry, looked up): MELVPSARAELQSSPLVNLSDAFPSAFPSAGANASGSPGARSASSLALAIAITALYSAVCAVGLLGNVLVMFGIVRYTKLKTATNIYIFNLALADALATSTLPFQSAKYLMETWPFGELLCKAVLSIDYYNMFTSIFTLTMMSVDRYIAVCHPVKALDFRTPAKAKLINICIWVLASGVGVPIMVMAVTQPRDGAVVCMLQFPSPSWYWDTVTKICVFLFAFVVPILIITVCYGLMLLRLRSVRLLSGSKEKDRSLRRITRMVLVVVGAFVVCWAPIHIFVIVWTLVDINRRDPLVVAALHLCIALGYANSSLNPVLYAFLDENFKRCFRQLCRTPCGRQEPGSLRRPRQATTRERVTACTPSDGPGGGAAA
T1 sequence (P33534 whole entry, looked up): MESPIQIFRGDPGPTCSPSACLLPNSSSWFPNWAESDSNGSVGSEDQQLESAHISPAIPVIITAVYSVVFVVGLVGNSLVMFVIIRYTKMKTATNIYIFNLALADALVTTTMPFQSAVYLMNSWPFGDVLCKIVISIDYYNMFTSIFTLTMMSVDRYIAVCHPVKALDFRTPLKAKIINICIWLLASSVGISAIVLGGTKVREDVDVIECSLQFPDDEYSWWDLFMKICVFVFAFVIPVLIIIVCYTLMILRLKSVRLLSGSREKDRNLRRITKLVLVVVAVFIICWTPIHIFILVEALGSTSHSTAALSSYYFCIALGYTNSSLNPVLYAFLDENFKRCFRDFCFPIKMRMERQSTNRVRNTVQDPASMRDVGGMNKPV
T1 sequence (P42866 whole entry, looked up): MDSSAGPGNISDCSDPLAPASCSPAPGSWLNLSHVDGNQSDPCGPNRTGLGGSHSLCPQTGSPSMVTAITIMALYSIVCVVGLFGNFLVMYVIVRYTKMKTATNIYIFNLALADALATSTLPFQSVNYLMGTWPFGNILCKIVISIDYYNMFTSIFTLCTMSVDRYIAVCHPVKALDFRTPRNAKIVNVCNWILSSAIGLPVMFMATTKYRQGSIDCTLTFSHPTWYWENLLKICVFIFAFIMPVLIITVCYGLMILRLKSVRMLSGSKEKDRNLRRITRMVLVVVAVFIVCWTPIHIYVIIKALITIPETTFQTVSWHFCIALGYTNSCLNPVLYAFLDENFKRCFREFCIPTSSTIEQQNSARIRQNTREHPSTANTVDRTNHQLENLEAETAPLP

For `C=CCN1CC[C@]23c4c5ccc(O)c4O[C@H]2[C@@H](O)C=C[C@H]3[C@H]1C5`, the Concentration in experiment [1] stood at 0.286 µM; in experiment [2], 22.4 nM.
As to `C=CC[N+]1(C)CC[C@]23c4c5ccc(O)c4O[C@H]2[C@@H](O)C=CC3[C@H]1C5.[I-]` (stereo in doubt; A), the results for the IC50 at Opioid receptor [3] and at Opioid receptor [4] were 8.5 µM and 11.5 µM, respectively.
Consider `C=CC[N+]1(C)CC[C@]23c4c5ccc(O)c4O[C@H]2[C@@H](O)C=CC3[C@H]1C5` (stereo in doubt; A), for which the Concentration in experiment [1] is more than 22 µM; in experiment [2] it was 1250 nM.
`C=CC[N+]1(C)CC[C@]23c4c5ccc(O)c4O[C@H]2[C@@H](O)C=CC3[C@H]1C5.[I-]` (stereo in doubt; B): the IC50 on Opioid receptor [3] was 0.44 µM; at Opioid receptor [4], 0.51 µM.
As for `C=CC[N+]1(C)CC[C@]23c4c5ccc(O)c4O[C@H]2[C@@H](O)C=CC3[C@H]1C5` (stereo in doubt; B), the values for the Concentration in experiment [1] and in experiment [2] were 4.92 µM and 59.2 nM, respectively.
